From the RNAGym collection of RNA variant scans (doi:10.1126/science.aae0568)
This sample holds only a part of the variants without activity.

B1: tRNA (parent)
chain: GUUCCGUUGGCGUAAUGGUAACGCGUCUCCCUCCUAAGGAGAAGACUGCGGGUUCGAGUCCCGUACGGAACG

Variants of: B1
Test: yeast fitness relative to wild type (ratio to wild type); higher = fitter; tRNA-Arg(CCU), competitive growth, 37 C, YPD
In short: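 A pool of Saccharomyces cerevisiae strains, each with a tRNA-Arg(CCU) gene variant at the native genomic locus, was competed in YPD at 37°C for 24 hours across six parallel replicates. The variants had been chemically synthesised at a 3% per-site mutation rate over 69 sites, and gene amplicons before and after competition were read by 100-nucleotide paired-end sequencing. Darwinian fitness relative to wild type rested on changes in genotype frequencies. Genotypes required ≥ 100 starting reads, and estimates < 0.5 were set to 0.5.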

U2C C30U U54A and U2C U7C U19C C34U G52A U59A cannot be ordered by yeast fitness: no more than 0.5 for the first, no more than 0.5 for the second.

Compared with U2A U8G C33A G38A, U2A U3A U16C C24U C62U is higher in yeast fitness: no more than 0.5 for the first, 0.629 for the second.

U2G G17C C33U U47A A69U and U2G G12A A15U C24G U53A U64A cannot be ordered by yeast fitness: no more than 0.5 for the first, no more than 0.5 for the second.

Going from U2C G39C to U2C A15G G38C U64A G68A A69C, the yeast fitness falls from 0.774 to no more than 0.5.

First: U2C C27U U28G C33G A36G
Second: U2G G12A C55U C61A
The yeast fitness of the first is higher: 0.544 for the first, no more than 0.5 for the second.

Compared with U2G C4U C61A C62U A65U A69C, U2G A42U U47A is higher in yeast fitness: 0.519 for the first, 0.738 for the second.

Compared with U2A G17C A70U, U2A C34G is higher in yeast fitness: 0.572 for the first, 0.604 for the second.

U2C G6C A65U G67A and U2C C31G C55U G63A cannot be ordered by yeast fitness: no more than 0.5 for the first, no more than 0.5 for the second.

Compared with U2A U28G G67A, U2A G68C is higher in yeast fitness: no more than 0.5 for the first, 0.671 for the second.

Compared with U2G C11G C49A C60U G68C, U2C A20U A40U is higher in yeast fitness: no more than 0.5 for the first, 0.52 for the second.

U2A U7A A15U and U2C C33U A69U cannot be ordered by yeast fitness: no more than 0.5 for the first, no more than 0.5 for the second.

First: U2G G18A C27A C30U
Second: U2C C24A U26A U47C C61U
The yeast fitness of the first is lower: no more than 0.5 for the first, 0.628 for the second.

Compared with U2G G39A C61G, U2A G25A G68A is higher in yeast fitness: no more than 0.5 for the first, 0.64 for the second.

U2A U8C U47A G68C and U2C U7G A40C G51A G67A cannot be ordered by yeast fitness: no more than 0.5 for the first, no more than 0.5 for the second.

Compared with U2G A36U A45U U53A, U2C C11G is higher in yeast fitness: no more than 0.5 for the first, 0.617 for the second.

U2C A15G C61U and U2C C4U G10C A57C cannot be ordered by yeast fitness: no more than 0.5 for the first, no more than 0.5 for the second.

First: U2G G9C A70G
Second: U2A G9A U13A
The yeast fitness of the first is lower: 0.585 for the first, 0.645 for the second.

Going from U2A G50C U59C C60A to U2A G23A C29G A70U, the yeast fitness falls from 0.877 to 0.541.

U2G C22A G25A G56A and U2C C27G G51A cannot be ordered by yeast fitness: no more than 0.5 for the first, no more than 0.5 for the second.

U2C G9C U13C A20C and U2C A40U A42C C66U cannot be ordered by yeast fitness: no more than 0.5 for the first, no more than 0.5 for the second.

Compared with U2C A42U C62U, U2A U3G C29G C30G C46G A70G is lower in yeast fitness: 0.571 for the first, no more than 0.5 for the second.

Compared with U2C C27G U28A A43U A69U, U2C C4A U28C U53C is lower in yeast fitness: 0.541 for the first, no more than 0.5 for the second.

U2G C33A G39C and U2C G6C A42G A65U G67A cannot be ordered by yeast fitness: no more than 0.5 for the first, no more than 0.5 for the second.

Going from U2A G6C U16C C24U C46G C49A C61U to U2C A57G, the yeast fitness rises from no more than 0.5 to 0.891.

U2A G6C A21G U32C U59G C66U A70C and U2A U32C U35C A36G cannot be ordered by yeast fitness: no more than 0.5 for the first, no more than 0.5 for the second.

Going from U2A C33G to U2G G10C U35G C46U A65C G67C, the yeast fitness falls from 0.714 to no more than 0.5.

First: U2G C11U A20C A70C
Second: U2G C30A U35G G51C
The yeast fitness of the first is higher: 0.667 for the first, no more than 0.5 for the second.

Going from U2G C62G G67A to U2C C29U C46G G51A G52C, the yeast fitness rises from 0.526 to 0.557.

First: U2A C60G
Second: U2C A37G A70C
The yeast fitness of the first is higher: 0.666 for the first, 0.561 for the second.

Going from U2C C5G to U2C C5U, the yeast fitness rises from 0.738 to 0.98.

U2G C29U U54C A57G U59C and U2G C4A C22U U28G A42U C49A cannot be ordered by yeast fitness: no more than 0.5 for the first, no more than 0.5 for the second.

First: U2A U35C G38C U47G
Second: U2G C5G C34G C49G
The yeast fitness of the first is lower: no more than 0.5 for the first, 0.505 for the second.

Going from U2G C5A A43U C55U G68A to U2G C4U G52C, the yeast fitness rises from no more than 0.5 to 0.516.

Going from U2A G48C to U2C C22G C31U A36U C49U, the yeast fitness falls from 0.92 to 0.649.

Compared with U2C U13C C27A C61U, U2C A37U A40C is higher in yeast fitness: no more than 0.5 for the first, 0.633 for the second.

Going from U2C C31G G56A to U2C U19G U28G, the yeast fitness falls from 0.687 to no more than 0.5.

U2A G12A G17A A20G A21C C29A A69U and U2C C4G C22U C30A A65U cannot be ordered by yeast fitness: no more than 0.5 for the first, no more than 0.5 for the second.

First: U2C U47A C62U
Second: U2C A20G U47A U53A C62U C66U
The yeast fitness of the first is higher: 0.531 for the first, no more than 0.5 for the second.

Going from U2G A20C G48C to U2G A20U C29A G39A A45C, the yeast fitness rises from no more than 0.5 to 0.586.

Compared with U2A G17C C24U C33U A36G U54C, U2C C46U A65U is higher in yeast fitness: no more than 0.5 for the first, 1.06 for the second.

Going from U2A U8G C22U U32C C33G G38A to U2G A40U C49A, the yeast fitness rises from no more than 0.5 to 0.547.

For U2C C11A C22G, the yeast fitness was 0.602.
